PostGolgi yeast = growth inhibition of a yeast mutant, post-Golgi transport screen. hit rate 0.9% among 98,000. post-Golgi transport phenotypic cell assay. inhibition, % at 10 µM;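 note: yeast cells grown in 1536-well plates; yeast grown about 18 h at 30C before absorbance read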
Ecoli tolC = growth inhibitors of E. coli BW25113 tolC mutant; hit rate 2.2% among 65,000; OD615; growth inhibition, % at 10 µM (by protocol);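 active = growth inhibition at or above a cutoff equal to the mean over every tested compound plus 3 SD, cut at about 60% in these data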;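 note: growth measured after 20 h incubation at 37 °C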
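Material: E. coli BW25113 ΔtolC::kan, tolC deletion mutant strain. Measure: percent growth inhibition. Schedule: 37 °C, 20 h exposure. Doses: single-point testing at 10 µM. Signal: A615 absorbance measurement. Buffer or medium: kanamycin-containing LB broth (50 µg/mL).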
PLAP act = activates human placental alkaline phosphatase; purified PLAP enzyme, luminescent substrate read-out; active compounds read high; activation fold at 20 µM; hit rate 1.2% among 96,000; in the data active = activation fold above about 2
E coli WT exp = E. coli BW25113 growth inhibition, expanded screen; AID 710; hit rate 0.15% among 98,000; growth inhibition, % at 100 µM; OD600 absorbance;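 active = growth inhibition above about 50% at one test dose, limit read from the data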;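 note: growth measured after 20 h incubation at 37 °C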
PostGolgi ctrl = growth of the yeast control strain, post-Golgi counter-screen | efflux-deficient yeast background strain, growth absorbance A615, 16 h | hit rate 5% among 98,000 | inhibition, % at 10 µM | AID 738
HePTP inh = human HePTP phosphatase inhibition | recombinant HePTP phosphatase activity, OD absorbance | P35236 | inhibition, % at 20 µM | hit rate 0.64% among 110,000; in the data active = inhibition above about 50%
Target sequence (P35236 whole entry, looked up): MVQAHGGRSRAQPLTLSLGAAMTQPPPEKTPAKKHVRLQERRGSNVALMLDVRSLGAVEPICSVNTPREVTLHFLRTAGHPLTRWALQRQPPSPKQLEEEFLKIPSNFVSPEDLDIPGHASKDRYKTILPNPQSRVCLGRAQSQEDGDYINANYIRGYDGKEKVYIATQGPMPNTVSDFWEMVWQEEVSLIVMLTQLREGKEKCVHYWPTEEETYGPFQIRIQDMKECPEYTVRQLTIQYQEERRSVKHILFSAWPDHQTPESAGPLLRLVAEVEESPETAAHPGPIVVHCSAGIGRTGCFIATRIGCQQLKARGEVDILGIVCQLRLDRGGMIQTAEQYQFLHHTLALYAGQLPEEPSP
Hits are given with their value; - = inactive; . = no result shown; ! = repeats disagree. The list is not random: actives were taken first. Their share in the collection is about 5.5%. Cut-off read from the data, not from the text of the source, unless noted: active = inhibition above about 30%; inactive = the rest.

SMILES	PostGolgi yeast	Ecoli tolC	PLAP act	E coli WT exp	PostGolgi ctrl	HePTP inh
Cc1cc(Cl)ccc1OCc1n[nH]c(=S)n1C1CCCCC1	99.4	.	-	-	96.2	.
Cc1ccc(Cn2ccc(NC(=O)CCSc3nc(-c4ccco4)cc(C(F)(F)F)n3)n2)cc1	-	-	-	-	50	-
COC(=O)C1=CNC=C(C(=O)OC)C1c1ccc(C)cc1	.	.	.	.	.	-
CC(/C=N/NC(=O)c1ccncc1)=C\c1ccc(C(C)C)cc1	30	.	-	-	35	.
C=CCN(C(=O)CCC(=O)O)C1CC(=O)N(c2ccc(OCCC)cc2)C1=O (stereo unspecified)	-	-	-	-	34	-
CCCCC(=O)Nc1cccc(-c2nnc(-c3ccccc3)o2)c1	-	68	-	-	-	-
C=C(C)Cn1c(N2CCC(Cc3ccccc3)CC2)nc2c1c(=O)[nH]c(=O)n2C	-	92	.	-	54	.
COCCCNC(=O)c1cccn2c(=O)c3cc4ccccc4cc3nc12	-	.	-	-	70	.
CCCN(CC1CC1)C(=O)CSc1ncnc2sc(C)c(C)c12	-	.	-	-	36.5	.
O=C(NCCc1csc(-c2ccccc2)n1)c1ccc(Br)o1	-	.	-	-	34.5	.
Cc1ccccc1NC(=O)CN(c1cccc(Br)c1)S(=O)(=O)c1ccccc1	.	.	.	.	.	-
Fc1ccc(-c2nnc3ccc(N4CCc5ccccc5C4)nn23)cc1	-	-	-	-	59	-
O=C(CCCOc1ccc(Cl)cc1Cl)Nc1ccncc1	-	.	-	-	61.5	.
COc1ccc(-c2csc(Nc3ccc4c(c3)OCO4)n2)cc1F	.	.	.	.	.	-
Cc1cc(C)c(Cc2cc([N+](=O)[O-])ccc2C)c(C)c1	.	.	.	.	.	-
Cc1cc(I)ccc1S(=O)(=O)N1CCN(C)CC1	.	.	.	.	.	-
Cc1cc(C)c(S(=O)(=O)NCCn2ccc3ccccc32)c(C)c1	-	.	-	-	57	.
N#Cc1cc2c(nc1SCc1cccnc1)CCCCC2	43.5	-	-	-	62.6	-
C=CCn1c(N)c(C(=O)OC(C)CC)c2nc3ccccc3nc21 (stereo unspecified)	-	-	-	-	38	-
Cc1ccc(-n2c3c(cc(C(=O)O)c2=O)C(=O)CC(C)(C)C3)cc1	-	-	-	-	-	-
CCOC(=O)CSC1=C(C#N)C(c2ccco2)C(C(=O)Nc2cccc(C(F)(F)F)c2)=C(C)N1 (stereo unspecified)	-	61	-	-	97	-
CC1=C(C(=O)Nc2ccc(C)c(Cl)c2)C(c2cccs2)NC(=O)N1 (stereo unspecified)	.	.	.	.	.	-
O=C(Nc1nc(-c2cccs2)c(-c2ccccc2)s1)c1ccco1	36	-	-	-	32	-
Nc1ncnc2nc(SCC(=O)N3CCN(c4ccccc4)CC3)[nH]c12	-	-	-	-	-	-
CCCn1cnc2cc(NCc3cccc(OC)c3O)ccc21	-	-	2.7	-	-	-
SMILES	PostGolgi yeast	Ecoli tolC	PLAP act	E coli WT exp	PostGolgi ctrl	HePTP inh
c1ccc(N2CCN(c3ncnc4scc(-c5cccs5)c34)CC2)cc1	-	-	-	-	46.7	-
COC(=O)Nc1ccc(S(=O)(=O)N2c3ccccc3CCC2C)cc1 (stereo unspecified)	-	-	-	-	34	-
N#CC1=C(c2ccccc2)/C(=C/c2ccccc2)OC1=O	-	.	-	-	50.6	.
O=C(Nc1ccc(I)cc1)C(Cc1ccccc1)N1C(=O)c2ccccc2C1=O (stereo unspecified)	.	.	.	.	.	-
CCCC(=O)Nc1cc2nn(-c3ccc(C)cc3)nc2cc1C	.	.	.	.	.	-
COc1cccc(/C(O)=C2/C(=O)C(=O)N(Cc3cccnc3)C2c2ccco2)c1 (stereo unspecified)	-	.	-	-	-	.
COCC(=O)n1nc(NCc2ccc(OC)cc2)nc1NCc1ccc(OC)cc1	48.7	-	-	-	87.2	-
Cc1ccc2[nH]c(=O)c(CN(Cc3ccc4c(c3)OCO4)Cc3nnnn3C3CCCC3)cc2c1	-	62.0	-	-	-	-
N/C(=N\OC(=O)C(c1ccccc1)c1ccccc1)c1ccccc1	.	.	.	.	.	-
O=C(Nc1ccc(S(=O)(=O)N2CCOCC2)cc1)c1ccccc1Cl	.	.	.	.	.	-
O=C(COc1ccccc1)Nc1ccc([N+](=O)[O-])cc1	.	.	.	.	.	-
O=C(O)c1ccc(Oc2ccc(S(=O)(=O)c3ccc(Cl)cc3)cc2)cc1	.	.	.	.	.	-
O=C(/C=C/c1ccco1)/C=C/c1ccc(-c2ccc(Cl)c(Cl)c2)o1	.	.	.	.	.	102
O=C(CN1CCN(Cc2ccc(F)cc2Cl)C1=O)NCCc1ccc(Cl)cc1	-	.	-	-	36.6	.
COc1cc(NC(=O)c2cc3nc(-c4ccccc4)cc(C)n3n2)cc([N+](=O)[O-])c1	.	.	.	.	.	-
Cc1cc2ncn(-c3ncnc4sc(C)c(C)c34)c2cc1C	-	-	-	-	-	-
Cc1cc(C(=O)CSc2nncs2)c(C)n1-c1c(C)n(C)n(-c2ccccc2)c1=O	-	-	-	-	36	-
Cc1nn(CC(=O)Nc2ccc(C(=O)N3CCCC3)cc2)c(=O)c2ccccc12	-	-	-	-	-	-
CC(=O)Nc1nc(N2C(=O)c3ccccc3C2=O)n(-c2ccccc2)n1	-	-	-	-	-	-
O=C1CC(NCc2ccc(F)cc2)C(=O)N1c1ccc(Cl)cc1 (stereo unspecified)	.	.	.	.	.	-
Cc1cccc2c1N(CCCOc1ccccc1)C(=O)C2=O	-	.	-	-	-	.
CCOC(=O)c1sc(NC(=O)Nc2ccc(Cl)cc2)cc1C	-	.	-	-	62	.
O=C(CCCN1C(=O)c2cccc3cccc(c23)C1=O)OC/C=C/c1ccccc1	.	.	.	.	.	-
O=S(=O)(c1ccc(Cl)c(Cl)c1)c1snnc1-c1ccccc1	-	.	-	-	52	.
OC(Cn1cncn1)(c1ccccc1)c1ccccc1	102.7	.	-	-	91.1	.
SMILES	PostGolgi yeast	Ecoli tolC	PLAP act	E coli WT exp	PostGolgi ctrl	HePTP inh
C=CCN1C(=O)/C(=C/c2c(C)cc(C)cc2C)SC1=S	.	.	.	.	.	-
Cc1cc2nc(-c3cccnc3SCC(=O)NCc3ccco3)[nH]c2cc1C	-	-	.	-	-	-
NNc1nc(Nc2ccccc2)nc(N2CCCCC2)n1	-	.	-	-	-	.
Cc1ccc2[nH]c(=O)c(CN(Cc3nnnn3Cc3ccccc3)C3CCCC3)cc2c1	-	74.5	-	-	-	-
C=C(C)COc1ccc(-c2[nH]ncc2-c2ccc(OC)c(OC)c2)c(O)c1	-	91	-	-	-	-
COCCn1nnnc1C(C(C)C)N(Cc1cccnc1)Cc1ccccc1Cl (stereo unspecified)	-	-	-	-	38	-
O=C(COc1ccccc1[N+](=O)[O-])N=Nc1c(O)[nH]c2ccc(Br)cc12	.	.	.	.	.	-
COc1ccc(OC)c(CNc2cccc(C)c2)c1	.	.	.	.	.	-
O=C1c2ccccc2C(=O)N1CCc1nc2ccccc2c(=O)n1-c1ccc(Br)cn1	.	.	.	.	.	-
CCN(CC)C(=O)C(=O)N/N=C/c1cccc(OC)c1	.	.	.	.	.	-
COC(=O)c1ccccc1NC(=O)CN(c1cccc(Cl)c1)S(C)(=O)=O	.	.	.	.	.	-

Compound activity from PubChem.
